Legend:
Details in all cases: stereoisomer not certain
OR10A3 (Homo sapiens) = target: T1, OR10A3 (Homo sapiens) (UniProt P58181)
T1 sequence (whole entry): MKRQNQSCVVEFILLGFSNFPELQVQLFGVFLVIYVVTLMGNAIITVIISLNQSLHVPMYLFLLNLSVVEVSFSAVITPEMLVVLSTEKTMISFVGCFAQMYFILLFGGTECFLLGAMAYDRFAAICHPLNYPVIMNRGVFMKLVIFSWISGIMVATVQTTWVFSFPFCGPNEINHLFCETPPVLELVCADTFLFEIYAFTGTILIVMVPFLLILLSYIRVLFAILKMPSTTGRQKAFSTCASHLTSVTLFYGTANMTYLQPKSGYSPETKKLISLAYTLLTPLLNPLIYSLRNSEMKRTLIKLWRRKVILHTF
Procedure, shortened: (§1)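 Transient luciferase assays in mammalian cell lines were common, though methods varied by source. The values come from published papers and their supplementary material, with extra details from the original authors when needed. Responsive refers to a measured signal the original authors judged statistically different from baseline, and non-responsive (inactive) to the remainder.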

OR10A4 (Homo sapiens) = target: T2, OR10A4 (Homo sapiens) (UniProt Q9H209)
T2 sequence (whole entry): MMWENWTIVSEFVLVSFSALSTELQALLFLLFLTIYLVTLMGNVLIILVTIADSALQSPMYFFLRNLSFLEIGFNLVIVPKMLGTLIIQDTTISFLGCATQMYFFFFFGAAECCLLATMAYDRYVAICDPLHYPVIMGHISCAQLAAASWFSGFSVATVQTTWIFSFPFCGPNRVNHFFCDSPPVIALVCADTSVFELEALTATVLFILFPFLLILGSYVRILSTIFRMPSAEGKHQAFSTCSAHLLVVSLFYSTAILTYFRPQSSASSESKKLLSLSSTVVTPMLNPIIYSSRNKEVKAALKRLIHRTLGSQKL
Procedure, shortened: as §1

OR10A5 (Homo sapiens) = target: T3, OR10A5 (Homo sapiens) (UniProt Q9H207)
T3 sequence (whole entry): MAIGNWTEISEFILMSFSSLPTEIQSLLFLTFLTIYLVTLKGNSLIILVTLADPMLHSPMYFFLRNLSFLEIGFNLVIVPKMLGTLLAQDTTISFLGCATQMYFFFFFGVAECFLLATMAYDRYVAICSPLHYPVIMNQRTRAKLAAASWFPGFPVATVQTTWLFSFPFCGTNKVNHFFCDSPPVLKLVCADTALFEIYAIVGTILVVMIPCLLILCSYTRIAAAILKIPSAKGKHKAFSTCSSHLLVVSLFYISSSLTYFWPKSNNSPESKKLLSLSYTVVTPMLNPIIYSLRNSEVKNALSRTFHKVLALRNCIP
Procedure, shortened: as §1

OR10A6 (Homo sapiens) = target: T4, OR10A6 (Homo sapiens) (UniProt Q8NH74)
T4 sequence (whole entry): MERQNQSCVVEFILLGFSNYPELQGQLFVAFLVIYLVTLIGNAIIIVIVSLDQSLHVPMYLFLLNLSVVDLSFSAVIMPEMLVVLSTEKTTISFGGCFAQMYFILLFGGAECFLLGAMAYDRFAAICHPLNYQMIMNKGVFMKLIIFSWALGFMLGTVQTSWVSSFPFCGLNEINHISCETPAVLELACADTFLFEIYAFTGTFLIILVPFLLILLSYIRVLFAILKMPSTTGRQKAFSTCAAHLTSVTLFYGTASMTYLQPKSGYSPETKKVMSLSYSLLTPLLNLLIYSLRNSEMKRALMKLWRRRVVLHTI
Procedure, shortened: as §1

OR10A7 (Homo sapiens) = target: T5, OR10A7 (Homo sapiens) (UniProt Q8NGE5)
T5 sequence (whole entry): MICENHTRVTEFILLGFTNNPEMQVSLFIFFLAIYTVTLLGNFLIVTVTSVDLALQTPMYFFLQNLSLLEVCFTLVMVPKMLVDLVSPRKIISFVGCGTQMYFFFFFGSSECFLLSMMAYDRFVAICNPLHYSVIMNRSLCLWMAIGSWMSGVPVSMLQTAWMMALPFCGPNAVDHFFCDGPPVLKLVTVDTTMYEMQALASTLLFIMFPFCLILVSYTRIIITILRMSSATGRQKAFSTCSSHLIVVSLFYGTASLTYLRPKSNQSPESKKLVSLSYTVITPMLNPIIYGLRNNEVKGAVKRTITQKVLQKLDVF
Procedure, shortened: as §1

OR10AD1 (Homo sapiens) = target: T6, OR10AD1 (Homo sapiens) (UniProt Q8NGE0)
T6 sequence (whole entry): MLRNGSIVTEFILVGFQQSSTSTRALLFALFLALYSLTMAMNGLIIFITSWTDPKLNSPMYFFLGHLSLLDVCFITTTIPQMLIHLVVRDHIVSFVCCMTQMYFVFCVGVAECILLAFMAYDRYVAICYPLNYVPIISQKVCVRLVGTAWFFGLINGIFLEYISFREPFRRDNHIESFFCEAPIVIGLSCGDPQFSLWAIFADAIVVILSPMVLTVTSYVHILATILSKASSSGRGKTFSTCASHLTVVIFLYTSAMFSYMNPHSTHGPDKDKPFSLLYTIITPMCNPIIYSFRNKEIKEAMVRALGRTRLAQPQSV
Procedure, shortened: as §1

OR10AG1 (Homo sapiens) = target: T7, OR10AG1 (Homo sapiens) (UniProt Q8NH19)
T7 sequence (whole entry): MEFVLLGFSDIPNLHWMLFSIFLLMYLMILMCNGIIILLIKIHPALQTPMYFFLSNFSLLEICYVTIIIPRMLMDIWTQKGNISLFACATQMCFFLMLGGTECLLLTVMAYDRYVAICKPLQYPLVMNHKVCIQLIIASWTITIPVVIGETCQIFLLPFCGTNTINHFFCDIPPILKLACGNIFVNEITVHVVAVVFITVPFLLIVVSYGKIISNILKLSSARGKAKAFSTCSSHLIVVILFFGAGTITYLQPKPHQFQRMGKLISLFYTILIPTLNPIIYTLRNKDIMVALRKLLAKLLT
Procedure, shortened: as §1

OR10C1 (Homo sapiens) = target: T8, OR10C1 (Homo sapiens) (UniProt Q96KK4)
T8 sequence (whole entry): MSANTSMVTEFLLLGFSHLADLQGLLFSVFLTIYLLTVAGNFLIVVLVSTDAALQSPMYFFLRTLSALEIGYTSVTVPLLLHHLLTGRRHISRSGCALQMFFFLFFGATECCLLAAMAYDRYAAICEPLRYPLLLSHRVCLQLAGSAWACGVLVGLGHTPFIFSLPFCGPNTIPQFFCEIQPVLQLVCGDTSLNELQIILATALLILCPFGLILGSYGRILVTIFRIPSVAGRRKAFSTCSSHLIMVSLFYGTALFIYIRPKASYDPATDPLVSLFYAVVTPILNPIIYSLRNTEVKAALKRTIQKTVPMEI
Procedure, shortened: as §1

OR10D3 (Homo sapiens) = target: T9, OR10D3 (Homo sapiens) (UniProt Q8NH80)
T9 sequence (whole entry): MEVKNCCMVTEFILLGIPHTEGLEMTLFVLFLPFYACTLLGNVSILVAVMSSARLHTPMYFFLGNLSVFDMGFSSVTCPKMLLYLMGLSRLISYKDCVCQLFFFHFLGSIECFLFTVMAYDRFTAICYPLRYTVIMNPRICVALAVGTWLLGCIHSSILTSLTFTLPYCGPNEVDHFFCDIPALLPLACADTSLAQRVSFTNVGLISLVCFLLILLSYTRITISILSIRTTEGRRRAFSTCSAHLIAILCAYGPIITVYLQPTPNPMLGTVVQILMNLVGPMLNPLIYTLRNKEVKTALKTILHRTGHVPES
Procedure, shortened: as §1

Measured: odorant receptor agonist call;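 also: active if original authors judged signal statistically different from baseline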

CC(CO)CS (centres undefined)
inactive: OR10A3 (Homo sapiens) | OR10A4 (Homo sapiens) | OR10A5 (Homo sapiens) | OR10A6 (Homo sapiens) | OR10A7 (Homo sapiens) | OR10AD1 (Homo sapiens) | OR10AG1 (Homo sapiens) | OR10C1 (Homo sapiens) | OR10D3 (Homo sapiens)
